# Screen size: about 340,000 compounds; about 3,000 (0.88%) were called active. What follows is part of a selection rich in actives, with near analogues and random picks from the rest. Unmarked numbers belong to inactive results.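 The calls were made as follows: active = inhibition above about 50% at 20 µM (limit read from the data); inactive = the rest.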
# Molecular target: Carboxy-terminal domain RNA polymerase II polypeptide A small phosphatase 1 (Homo sapiens) (UniProt Q9GZU7)
# Assay: inhibition of human SCP1 dephosphorylation activity – biochemical, colorimetric, uHTS, primary screen (AID 493091);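 also: plate controls were DMSO wells with enzyme for no effect and wells lacking enzyme for full effect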
# Details: Recombinant Scp1, phosphopeptide, malachite green phosphate absorbance; at 20 µM; stronger effect = higher value
# In short: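 Assay system: SCP-1 catalytic fragment, aa 76-261 | Buffer or medium: Tris acetate buffer pH 5.5 with MgCl2 and Tween-20 | Compound: One concentration, 20 µM, with 1.0% DMSO | Also added: Phospho 17-mer peptide substrate | Signal: Absorbance at 630 nm | Incubation: 45 min enzyme reaction at room temperature | Measure: % inhibition of SCP-1 phosphate liberation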
# Sequence of Carboxy-terminal domain RNA polymerase II polypeptide A small phosphatase 1 (Homo sapiens) (Q9GZU7 76-261 limits assumed): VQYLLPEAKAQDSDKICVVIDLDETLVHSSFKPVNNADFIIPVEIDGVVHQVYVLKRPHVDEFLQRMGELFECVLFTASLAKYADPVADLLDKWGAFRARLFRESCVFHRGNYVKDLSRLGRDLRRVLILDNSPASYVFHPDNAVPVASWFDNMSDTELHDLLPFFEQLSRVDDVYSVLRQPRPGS
row,Structure (SMILES),inhibition
1,O=[N+]([O-])c1cc(S(=O)(=O)Nc2cccc(Cl)c2)ccc1N=Nc1c(O)[nH]c2ccccc12,52.2% (active)
2,C=CC1=C(C(=O)O)N2C(=O)[C@@H](NC(=O)/C(=N/OCC(=O)O)c3csc(N)n3)[C@H]2SC1,65.5% (active)
3,CC(C)c1ccc(C(=O)NCCCc2ccccc2)cc1,-14.7%
4,CC(C)C(=O)NC(NC(=S)NC1CCS(=O)(=O)C1)C(Cl)(Cl)Cl (centres undefined),-9.76%
5,COc1c(Br)cc2c(C)c(C(=O)N3CCOCC3)oc2c1Br,-4.18%
6,O=C(Nc1cccnc1)c1cc([N+](=O)[O-])ccc1Cl,-5.04%
7,COc1ccc(S(=O)(=O)NCCc2cc3ccc(C)c(C)c3[nH]c2=O)cc1,-6.43%
8,C[C@H](CO)N1C[C@H](C)[C@H](CN(C)C(=O)Nc2ccc(C(F)(F)F)cc2)Oc2c(NC(=O)c3ccncc3)cccc2C1=O,88% (active)
9,O=C(Cn1cc(/C=N/NC(=O)c2cccc(C(F)(F)F)c2)c2ccccc21)Nc1ccc(F)cc1,90.8% (active)
10,COc1ccc(C2=Nc3cc(C)ccc3OC2)cc1,-3.61%
11,COc1ccccc1NC(=O)c1ccc(N2CC3CC(C2)c2cccc(=O)n2C3)c(NC(=O)c2cccnc2)c1 (centres undefined),-3.99%
12,N#CCCN1CCN(S(=O)(=O)c2ccc(S(=O)(=O)NC3CCCCC3)cc2)CC1,-9.7%
13,COc1cccc2sc(N(CCCN(C)C)C(=O)CCS(=O)(=O)c3ccccc3)nc12,8.55%
14,CN(C(=O)COC(=O)Cc1ccccc1[N+](=O)[O-])C1CCS(=O)(=O)C1 (centres undefined),1.98%
15,O=C(NC(=S)Nc1ccc(Cl)c(C(=O)O)c1)c1cncc(Br)c1,5.31%
16,COc1ccccc1/C=C/C(=O)OCC(=O)NC1CCCCCC1,-7.74%
17,CN1CCN(C2Cc3ccc(Cl)cc3Sc3ccc(F)cc32)CC1 (centres undefined),-3.27%
18,Cc1nn(Cc2ccccc2)c(C)c1C(=O)NCCN1C(=O)S/C(=C\c2ccc(F)cc2)C1=O,-5.22%
19,CCc1ccc(C2C(C#N)=C(N)N(N3CCOCC3)C3=C2C(=O)CC(C)(C)C3)s1 (centres undefined),8.56%
20,O=C(N/N=C/c1ccccc1O)C1CCCC1,-10.5%
21,Cc1ccc(CNC(=O)C2CCCN2C(=O)NCc2ccccc2)cc1 (centres undefined),-7.83%
22,CCCCCN1CC(O)=C(c2nc(-c3ccc(Cl)cc3)cs2)C1=N,94.9% (active)
23,Cc1cccc(NC(=O)c2cc(N3C(=O)CCC3=O)ccc2Cl)n1,-6.1%
24,CSc1ccccc1NC(=O)c1cnc2sc(C)cn2c1=O,-3.98%

row,Structure (SMILES),inhibition
1,Cc1ccc(OC(=O)c2ccccc2C(=O)OCC(F)(F)C(F)F)cc1,-9.39%
2,Cc1cc(C)cc(N(CC(=O)NCC2CCCO2)S(=O)(=O)c2c(C)noc2C)c1 (centres undefined),-3.08%
3,CCCc1nc(-c2cc3cc(C)ccc3[nH]c2=O)no1,65.2% (active)
4,COc1cc(SC)ccc1C(=O)NNC(=O)C1COc2ccccc2O1 (centres undefined),55.9% (active)
5,CN(C)[C@@H]1C(=O)C(C(N)=O)=C(O)[C@@]2(O)C(=O)C3=C(O)c4c(O)ccc(Cl)c4[C@@H](O)[C@H]3C[C@@H]12,-6.29%
6,O=C(O)COCC(=O)NCc1csc2ccc(Cl)cc12,11.2%
7,COC(=O)C[n+]1cccc2ccccc21,105% (active)
8,COc1ccc(Cc2nnc(SCC(=O)Nc3ccc(C)c(Cl)c3)[nH]c2=O)cc1,48%
9,COc1ccccc1CN1CCNC(=O)C1CC(=O)N(C)CC1CCOCC1 (centres undefined),-2.19%
10,CCC(=O)Nc1ccccc1N1CCN(S(C)(=O)=O)CC1,53.6% (active)
11,CCN(CC)CCN(C(=O)c1cccc([N+](=O)[O-])c1)c1nc2ccc(OC)cc2s1,-1.97%
12,Cc1ccc(/C=C/C(=O)Nc2ccc([N+](=O)[O-])c(NC(=O)/C=C/c3ccc(C)o3)c2)o1,53.2% (active)
13,CC(=O)N1CCN(S(=O)(=O)c2cccc(C(=O)NC3CCC(C)CC3)c2)CC1 (centres undefined),5.39%
14,O=C(Nc1cccc(F)c1)NC1CCCCCCC1,-10.5%
15,CC(=O)c1cccc(NC(=O)c2cc(C)nn2-c2ccccc2)c1,-21.8%
16,Cc1nn(CCOc2ccc(Br)cc2)c(C)c1[N+](=O)[O-],-14.1%
17,CCCCSc1nnc(-c2ccc(C)cc2)o1,81.5% (active)
18,CN(C)C=NC(=O)c1cccn1-c1ncc(C(F)(F)F)cc1Cl,-4.15%
19,Cc1ccc(SCC(=O)NC(=O)NCc2ccco2)c(C)c1,70% (active)
20,CC1CC(=O)N(CC(=O)Nc2cccc(Cl)c2)c2ccccc2S1(=O)=O (centres undefined),-2.39%
21,C=CCn1cnc2scc(-c3ccccc3)c2c1=O,-18.1%
22,COC(=O)c1ccc(S(=O)(=O)c2ccc(C(=O)OC)s2)s1,-2.05%
23,CCN1/C(=C\c2ccc3ccccc3[n+]2CC)Sc2cc(C)ccc21,21.8%
24,Cc1cc(/C=C2\SC(=O)N(C)C2=O)c(C)n1-c1cccc(C(=O)O)c1,54.7% (active)

row,Structure (SMILES),inhibition
1,COCCNC(=S)N1CCN(C)CC1,-7.43%
2,CCOc1ccc(N(CC(=O)OC)S(=O)(=O)c2c(C)noc2C)cc1,-4.21%
3,COCCCn1c(Cc2csc(Nc3cccc(Cl)c3)n2)nnc1SCC(=O)OC1CCCCC1,58.9% (active)
4,CCOc1ccc(Nc2nc(Cc3nnc(SCC(=O)NC4CCCC4)n3C)cs2)cc1,-5.22%
5,COc1cc(SC)ccc1C(=O)N(Cc1ccccc1)c1ccccc1,-9.22%
6,COc1cc(/C=N/NC(=O)c2cc(-c3ccccc3C)nc3ccccc23)cc(OC)c1O,-6.97%
7,COC(=O)c1cccc(NC(=O)c2cccc(N3C(=O)CCC3=O)c2)c1,-7.64%
8,CCN1/C(=C/c2ccc3ccc(C)cc3[n+]2CC)Sc2ccccc21,64.2% (active)
9,N#Cc1c(-c2cccs2)nc(SCC(=O)c2ccc(Br)cc2)[nH]c1=O,64.9% (active)
10,CSCCC(NS(=O)(=O)c1ccc(C)cc1)C(=O)N1CCCC1 (centres undefined),-0.76%
11,COc1ccc2oc(C(=O)NCC(Cc3ccccc3)N(C)C)c(C)c2c1 (centres undefined),-2.96%
12,Cc1ccc(NC(=O)COc2coc(CN3CCc4ccccc4C3)cc2=O)cc1Cl,5.58%
13,O=C(CN1C(=O)COc2ccc(Cl)cc21)N1CCOCC1,3.98%
14,Nc1ncc(CN2CCCC(C(=O)Nc3ccc(-c4ccco4)cc3)C2)cn1 (centres undefined),-3.44%
15,CCC(=O)N(CCc1ccccc1)Cc1cc2cc(C)ccc2[nH]c1=O,-1.18%
16,COc1ccccc1CN(C)C(=O)C1(c2ccc(Cl)cc2)CC1,-10.7%
17,O=C(N/C(=C\c1ccc(F)cc1)C(=O)N1CCCCCC1)c1ccccc1,-0.73%
18,Cc1ccc(S(=O)(=O)/N=S(\C)C(C)C)cc1 (centres undefined),-1%
19,Cc1cc(S(=O)(=O)N2CCOCC2)ccc1OCC(=O)N1CCOCC1,2.62%
20,Cc1cc(C)n(CCNCc2c(C(=O)N3C[C@@H](C)O[C@@H](C)C3)nc3ccc(Cl)cn23)n1,-3.38%
21,O=C(COC(=O)C12CC3CC(CC(C3)C1)C2)NCc1ccco1,11.5%
22,O=C1CC2(CCN(C(=O)COc3ccc(F)cc3)CC2)Oc2ccccc21,1.25%
23,CN(C)c1nc2n(c(=O)n1)CCO2,1.74%
24,CNc1[nH]ncc1[N+](=O)[O-],-7.97%

row,Structure (SMILES),inhibition
1,Nc1ccc2nc3c(=O)[nH]c(=S)[nH]c3nc2c1,78.4% (active)
2,COc1ccc(NC(=O)N(C)C[C@H]2Oc3ccc(NC(=O)C4CC4)cc3C(=O)N([C@H](C)CO)C[C@@H]2C)cc1,67.9% (active)
3,CCn1c(=O)n(CC)c2cc(N3CCCC3)c(NC(=O)c3ccccc3Br)cc21,-2.26%
4,O=C(NNC(=O)c1ccccc1[N+](=O)[O-])Nc1ccccc1C(F)(F)F,0.19%
5,CC1CN(S(=O)(=O)c2ccccc2)C(C)CN1S(=O)(=O)c1ccccc1 (centres undefined),15.5%
6,C=CCOc1ccc(/C=C/C(=O)OCC(=O)NC(C)c2ccc(F)cc2)cc1 (centres undefined),1.27%
7,O=C(CNC(=O)c1n[nH]c2ccccc12)Nc1cc(Cl)ccc1Cl,5.8%
8,CCn1ncc(CNC(=O)C2(C)CC2(Br)Br)c1C (centres undefined),-6.32%
9,O=CN1CCN(C(=O)c2ccc3c(c2)OCO3)CC1,-4.58%
10,Cc1ccc(-c2noc(C3CCCN(C(=O)c4cccc(Cl)c4)C3)n2)o1 (centres undefined),-1.22%
11,Cc1c([N+](=O)[O-])c(N)nn1C,51% (active)
12,CC1CC(C)CN(CCOc2cccc3ccccc23)C1 (centres undefined),-2.45%
13,Cc1nnc(CN(C)Cc2cn[nH]c2-c2ccc(-c3ccccc3)cc2)o1,-5.39%
14,CC(=O)CSc1nc(CCc2ccccc2)c(C#N)c(=O)[nH]1,-7.04%
15,COC(=O)CSc1ccc2nnc(CCNS(=O)(=O)c3ccc(C)cc3)n2n1,-10.5%
16,Cc1c(CCC(=O)O)c(=O)oc2cc(OCc3ccc(Br)cc3)ccc12,53.3% (active)
17,O=P(O)(CP(=O)(c1ccccc1)c1ccccc1)c1ccccc1,-4.63%
18,O=C(CCNC(=O)c1ccccc1Cl)NCc1ccco1,18.8%
19,CCOc1ccc2nc(N(CCCN(C)C)C(=O)c3ccc(C(=O)c4ccccc4)cc3)sc2c1,65% (active)
20,Cc1nn(CC(=O)Nc2ccc3c(c2)OCO3)c(C)c1[N+](=O)[O-],0.9%
21,O=C(Cn1cnc2ccccc2c1=O)Nc1cccc(S(=O)(=O)N2CCCCC2)c1,-7.43%
22,COc1ccccc1N1CCN(CC(=O)NC(=O)NCc2ccco2)CC1,-8.28%

# Source: PubChem BioAssay AID493091 (Sanford-Burnham Center for Chemical Genomics, 2011)
